Assays:
[1] = tested on: Gsc, Mixl1, Smad7, Skil, SerpinE1, Lefty1 expression in mESCs; test: qRT-PCR of activin/nodal target genes in mESCs / embryoid bodies; assay type: cell-based, mouse
How it was run: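 E14Tg2a.IV mESCs were kept feeder-free with LIF; Trim33-null lines were kept on MEFs. Variants were Trim33 knockdown by lentiviral shRNA, Smad2/3-depleted, Smad4-null, or reconstituted with TRIM33 constructs. Embryoid bodies formed for 2.5 days, then received activin A (50 ng/ml) or SB431542 (10 μM) for 2 h. Total RNA went to qRT-PCR. Mean ± S.D. of quadruplicates, three independent experiments.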

TRIM33 PHD-Bromo = target: T1, TRIM33 PHD-Bromo (Homo sapiens, UniProt Q9UPN9); test: ITC binding of H3; conditions: versus H3(1-28) (KD=0.46 μM)
T1 sequence (Q9UPN9 882-1087 limits assumed): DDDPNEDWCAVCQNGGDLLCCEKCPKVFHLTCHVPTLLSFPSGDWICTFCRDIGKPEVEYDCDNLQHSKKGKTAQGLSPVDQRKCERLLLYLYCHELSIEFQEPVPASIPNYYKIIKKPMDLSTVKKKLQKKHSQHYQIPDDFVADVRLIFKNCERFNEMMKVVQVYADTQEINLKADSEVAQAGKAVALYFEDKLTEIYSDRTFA

HaCaT keratinocytes [2] = test: TGF-β gene responses in HaCaT; assay type: cell-based, human; conditions: qRT-PCR
[3] = tested on: MDA-MB-231 breast carcinoma cells; test: TGF-β gene responses in MDA-MB-231; assay type: cell-based, human; conditions: qRT-PCR, MDA-MB-231, TRIM33 depletion
HaCaT cells = test: Luciferase reporter, SERPINE1; assay type: cell-based, human; conditions: SERPINE1 (PAI1) element
MDA-MB-231 cells = test: Luciferase reporter, repeats of Smad binding element; assay type: cell-based, human; conditions: SBE repeats
HaCaT keratinocytes [4] = conditions: and our unpublished work, ref Gomis et al., 2006; cited from earlier work
[5] = tested on: MDA-MB-231 breast carcinoma cells; conditions: and our unpublished work, ref Gomis et al., 2006; cited from earlier work
[6] = tested on: TRIM33-Smad2/3 complex in mESCs; test: Smad2/3 co-immunoprecipitation, TRIM33-Smad2/3 complex formation; assay type: cell-based, mouse
[7] = tested on: Smad4-Smad2/3 complex in mESCs; test: Smad2/3 co-immunoprecipitation, Smad4-Smad2/3 complex formation; assay type: cell-based, mouse
[8] = tested on: activin responsive genes in EBs; test: Genome-wide transcriptomic analysis; assay type: cell-based, mouse; conditions: >3 fold change
[9] = tested on: TRIM33 at Gsc and Mixl1 promoters; test: ChIP of TRIM33 at Gsc / Mixl1 promoters; assay type: cell-based, mouse
How it was run: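 EBs (day 2.5) came from wild-type, Trim33-depleted, Smad2/3-depleted or Smad4-null mESCs. They were given activin A (50 ng/ml) or SB431542 (10 μM) for 2 h. Formaldehyde crosslinking (1%, 37 °C, 10 min) was quenched with glycine. Anti-TRIM33 ChIP used a kit, with absolute qPCR of Gsc/Mixl1 promoter regions reported as % input. Mean ± S.D. of quadruplicates, at least three experiments.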

[10] = tested on: Smad4 at Gsc and Mixl1 promoters; test: ChIP of Smad4 at Gsc / Mixl1 promoters; assay type: cell-based, mouse; conditions: EBs day 2.5, activin 2 h
How it was run: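 Wild-type, shRNA Trim33-depleted or TRIM33-reconstituted mESCs formed EBs for 2.5 days, then 2 h with activin A (50 ng/ml) or SB431542 (10 μM). Cells were crosslinked in 1% formaldehyde at 37 °C for 10 min and quenched in 0.125 M glycine. Anti-Smad4 ChIP was read by absolute qPCR of Gsc (−0.4 kb) and Mixl1 (−0.5/−0.2 kb) as % input. Mean ± S.D. of quadruplicates, three experiments.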

[11] = tested on: histone H3 modified residues at Gsc and Mixl1 promoters; test: ChIP of histone H3 marks at Gsc and Mixl1 promoters; assay type: cell-based, mouse; conditions: activin
How it was run: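 Histone-mark ChIP used day-2.5 mESC embryoid bodies treated with activin A (50 ng/ml) or SB431542 (10 μM). Cells were fixed with 1% formaldehyde (37 °C, 10 min) and quenched with glycine. Antibodies recognised modified H3 residues; protein A/G beads alone served as negative controls. Mono-nucleosome templates came from micrococcal nuclease digestion. Absolute qRT-PCR, percent of input. Mean ± S.D. of quadruplicates, ≥3 experiments.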

[12] = tested on: HP1γ at Gsc and Mixl1 promoters; test: ChIP of HP1γ at Gsc and Mixl1 promoters; assay type: cell-based, mouse; conditions: wild type and Trim33-null EBs day 2.5, activin 2 h
How it was run: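 Mouse E14Tg2a.IV ESCs (feeder-free, LIF) and Trim33-null ESCs (C57Bl/6J, on MEFs) formed EBs for 2.5 days, then got activin or SB for 2 h. HP1γ or no-antibody ChIP used a kit. Absolute qPCR covered Gsc −2.3 kb and Mixl1 −0.2/−0.5 kb, as % input. Mean ± S.D. of quadruplicates.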

[13] = tested on: RNA Pol II at Gsc and Mixl1 promoters; test: ChIP of RNA Pol II at Gsc and Mixl1 promoters; assay type: cell-based, mouse; conditions: Gsc -0.1 kb, Mixl1 -0.2 kb, EBs day 2.5, activin 2 h
How it was run: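 Mouse ESC embryoid bodies at day 2.5 (wild type or Trim33-null) received activin or SB431542 for 2 h. ChIP used anti-RNA Pol II. qRT-PCR read Gsc −0.1 kb and Mixl1 −0.2 kb as percent of input. Mean ± S.D. of quadruplicates, two independent experiments.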

NC(=O)c1ccc(-c2nc(-c3ccc4c(c3)OCO4)c(-c3ccccn3)[nH]2)cc1 [SB431542, reference compound]
sensitivity of endogenous nodal-like factor responses to SB431542 ([1]; mESC EBs, SB431542 10 μM): SB431542-sensitive

H3(1-28) acetylation of K18: H3(1-28) with acetylation of K18
enhancement of binding relative to H3(1-28) (TRIM33 PHD-Bromo): 2.3 fold

TGF-β
TGF-β response of SMAD7, SKIL and SERPINE1 on TRIM33 depletion (HaCaT keratinocytes [2]): did not significantly alter the TGF-β response | TGF-β response of SMAD7, SKIL and SERPINE1 on TRIM33 depletion [3]: did not significantly alter the TGF-β response | reporter response on TRIM33 depletion (HaCaT cells): increased the activity of these constructs | reporter response on TRIM33 depletion (MDA-MB-231 cells): increased the activity of these constructs | most TGF-β responses on RNAi depletion of Smad2/3 and Smad4 or TRIM33 (HaCaT keratinocytes [4]): inhibited by RNAi-mediated depletion of Smad2/3 and Smad4, but not by depletion of TRIM33 | most TGF-β responses on RNAi depletion of Smad2/3 and Smad4 or TRIM33 [5]: inhibited by RNAi-mediated depletion of Smad2/3 and Smad4, but not by depletion of TRIM33

activin: recombinant activin A (R&D Systems), ligand sharing receptors with nodal
formation of TRIM33-Smad2/3 complex, Smad4 requirement ([6]; Smad4-null mESCs): did not require Smad4 | t1/2 of TRIM33-Smad2/3 complex formation ([6]; mESCs, activin A 50 ng/ml): ~30 min | formation of Smad4-Smad2/3 complex on TRIM33 depletion ([7]; TRIM33 shRNA or knock-out mESCs): did not inhibit the formation of the Smad4-Smad2/3 complex | t1/2 of Smad4-Smad2/3 complex formation ([7]; mESCs, activin A 50 ng/ml): ~30 min | responsiveness to activin ([1]; Cripto/cryptic-depleted cells): remained responsive to activin | induction of Gsc, Mixl1, Smad7 ([1]; RNAi-mediated depletion of TRIM33, EB 2.5 days, activin 2 h): strongly blunted the induction of Gsc and Mixl1 but not that of Smad7 | Gsc, Mixl1 and Smad7 responses to added activin ([1]; Smad4-null or Smad2/3-depleted mESCs, EB 2.5 days, 2 h): lacked Gsc, Mixl1 and Smad7 responses | Gsc and Mixl1 responses ([1]; TRIM33-depleted cells reconstituted with shRNA-insensitive TRIM33 vector): restored the Gsc and Mixl1 responses | expression of Smad7, Skil and SerpinE1 ([1]; Trim33-null ESC lines, activin): stimulated the expression of the common Smad2/3 target genes | Lefty1 induction by activin ([1]; Trim33-null mESCs, Smad4-null mESCs depleted of TRIM33): blunted | expression of Gsc and Mixl1 ([1]; two independent Trim33-null ESC lines, activin): failed to stimulate the expression of Gsc and Mixl1 | total activin gene responses ([8]; p<0.05): 407 responses | activin gene responses requiring both Smad4 and TRIM33 ([8]; p<0.05, of 407 responses): 333 responses | TRIM33 ChIP binding, Mixl1 ([9]; EBs day 2.5, activin 2 h): Activin-dependent binding of TRIM33 occurred near the Mixl1 ARE | activin-dependent TRIM33 binding on Smad2/3 depletion, Mixl1 ([9]; depletion of Smad2/3): inhibited the activin-dependent binding of TRIM33 | activin-induced TRIM33 binding, effect of Smad4 ([9]; wild-type versus Smad4-null ESCs): enhanced the activin-induced binding of TRIM33 to its sites | Smad4 ChIP binding, Gsc [10]: Activin-dependent binding of Smad4 occurred only at the ARE | level of H3K18ac ([11]; TRIM33 binding regions and throughout Gsc and Mixl1 promoters): rapid, marked increase in the level of H3K18ac | levels of H3K14ac and H3K23ac [11]: increased by activin | level of H3K9me3 ([11]; throughout these regions of Gsc and Mixl1 promoters): did not affect the level of H3K9me3 | HP1γ binding to TRIM33 target regions [12]: inhibited by activin addition in a TRIM33-dependent manner | level of Pol II binding to initiator region [13]: increase in the level of Pol II binding

— paper PMC3582033 (Cell, 2011)
